This is an account of results in PubChem BioAssay.

By viability is commonly meant a read-out of living cells in per cent, often relative to untreated cells. What is called inhibition is the drop in the measured response relative to a control, in per cent.

Unmarked numbers belong to inactive results. Inconclusive results are not listed. Active and inactive are the calls of the source.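 How the source made its calls, unless noted: active means viability at or below 27.92% in each of two runs, the all-compound median minus 4 SD; inconclusive means no clear call, values can overlap the other calls; inactive means the rest.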

The nature of assay [1]: S. cerevisiae growth inhibition in permissive medium (OD615), pilot counter-assay for S. cerevisiae lifespan shortening project, permissive growth control (AID 705;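 active means growth inhibition above 25% in both replicates, a cutoff set 3 SD above the mean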). The settings on record: OD615, 24 h, at 10 µM, hits give high values. The procedure, abridged:
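System: engineered DeaD yeast; Medium: permissive raffinose/galactose medium; Compound dosing: 10 µM single dose, 0.25% DMSO; Incubation: 4 h cell pre-growth, 24 h exposure at 30 °C; Technique: OD at 615 nm; Evaluation: growth inhibition from lowered OD615 after 24 h.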

The nature of assay [2]: S. cerevisiae growth inhibition in restrictive medium, OD615, pilot screen, restrictive growth control, yeast lifespan reduction project (AID 706;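 active means growth inhibition above a set limit, 3 SD over mean compound inhibition, in both replicates, cut at about 43% in these data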;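 further: modified DeaD lifespan yeast strain shifted to restrictive glucose medium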). The settings on record: OD615, 48 h, at 10 µM, hits give high values. The procedure, abridged:
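Material: modified S. cerevisiae; buffer or medium: CSMM-D glucose medium; doses: one concentration, 10 µM final, 0.25% DMSO; incubation: 48 h compound exposure at 30 °C; detection: optical density at 615 nm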

Assay [3] can be described thus: doxorubicin toxicity protection in MRP-1 cells – H69AR cells, CellTiter-Glo, duplicate, MRP-1 activator project, pilot screen (AID 807;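 active means viability increase at or above a cutoff of the median across tested compounds plus 3 SD, cut at about 8.5% in these data, passing the limit was not always enough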;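 further: compound pretreatment 18-22 h then 72 h combined with doxorubicin; 0% = doxorubicin alone and 100% = vehicle without doxorubicin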). The settings on record: H69AR viability with doxorubicin, CellTiter-Glo luminescence; at 10 µM; hits give high values. (In general: In ATP-based viability assays light output follows the ATP content of the culture.)
Assay [4] is described as follows: viability of HCT116 without oncogenic beta-catenin – human colon tumor cells, pilot screen (AID 823;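 active means cell viability at or below a set limit in both duplicate runs, the limit being the all-compound median minus 4 SD, cut at about 23% in these data, passing the limit was not always enough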;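 further: 0% = wells killed by 20 µM Hyamine and 100% = untreated DMSO cell wells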). As to conditions: HCT116 beta-catenin knockout viability, CellTiter-Glo, 60 h; at 10 µM; hits give low values.
Assay [5] is described as follows: viability of PTEN-null HCT116 cells – cell-based, HCT116 clonal line, CellTiter-Glo, pilot screen (AID 824).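 Further: 0% = 20 µM Hyamine control and 100% = vehicle cell control.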 The settings on record: HCT116 PTEN-deleted viability, 60 h, at 10 µM, hits give low values.
A short description of assay [6]: RAM pathway blockade in budding yeast – dse1pr::URA3 reporter, 5-FOA selection, pilot screen (AID 869;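 active means inhibition over a set limit, the all-compound mean plus 3 SD, in both replicate runs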;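 further: 0% = DMSO wells with no growth and 100% = 10 µM 1-NA-PP1 with full growth; RAM network block rescues cells from 5-FOA so hits raise OD615 growth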). As to conditions: S. cerevisiae dse1pr::URA3 5-FOA growth, OD615, 2 d; at 10 µM; hits give high values; strain carries analog-sensitive mutant Cbk1 kinase.
Assay [7] can be described thus: RAM signaling pathway blockade in yeast – S. cerevisiae, Pdr1DBD-CYC8 efflux-inhibited sensitized strain, primary screen (AID 1298;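 active means RAM network inhibition above 8.4% in each of two replicates, 3 SD over the compound average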;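 further: 0% = DMSO untreated cells without growth and 100% = 10 µM 1-NA-PP1 full growth; higher means more yeast growth rescued from 5-FOA killing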). The settings on record: S. cerevisiae cbk1-as DSE1-URA3 strain, 5-FOA growth OD615, 2 d; at 50 µM; hits give high values.

Turning to `CN1C(=O)CC(N2CCC(c3nc4ccccc4[nH]3)CC2)C1=O` (stereo unspecified), the growth inhibition in assay [1] is -11.7%; in assay [2], -11.2%. Besides, the viability increase in assay [3] was -0.66%. For the same molecule, the results for the viability in assay [4] and in assay [5] were 112% and 98.9%, respectively. For the same molecule, the inhibition in assay [6] is 3.77%. In assay [7], the RAM network inhibition was 3.31%.
On to `CCCc1cc(=O)oc2cc(OCC(=O)N(C)C)c(Cl)cc12`, for which the figures for the growth inhibition in assay [1] and in assay [2] were -3.68% and 6.56%, respectively. Further, in assay [3], the viability increase was -0.5%. The viability in assay [4] is 99.6%; in assay [5], 93.9%. Moreover, the inhibition in assay [6] was 1.73%. In addition, the RAM network inhibition in assay [7] is -1.29%.
Regarding `Cn1c(=O)c2c(SCC(=O)N3CCC(Cc4ccccc4)CC3)nc(C3CC3)nc2n(C)c1=O`, the results for the growth inhibition in assay [1] and in assay [2] were -0.44% and -9.93%, respectively. Moreover, the viability increase in assay [3] was -1.06%. Further, the viability in assay [4] is 92.9%; in assay [5], 88.1%. The inhibition in assay [6] was 1.28%. In addition, the RAM network inhibition in assay [7] was 0.47%.
As for `CCN1CCN(C(c2cccs2)C(C)NC(=O)C(C)C)CC1` (stereo unspecified), the figures for the growth inhibition in assay [1] and in assay [2] were -3.71% and 2.65%, respectively. The viability increase in assay [3] was -2.01%. Further, the viability in assay [4] is 98%; in assay [5], 92.2%. Further, the inhibition in assay [6] is -0.3%. Also, the RAM network inhibition in assay [7] is 3.86%.
Take `COc1cccc(-c2cc(N)nn2C(=O)Nc2ccc(Cl)cc2)c1`: the figures for the growth inhibition in assay [1] and in assay [2] were -15.4% and -29.3%, respectively. Also, in assay [3], the viability increase was -2.28%. Further, the viability in assay [4] was 105%; in assay [5], 90.7%. Besides, the inhibition in assay [6] was -0.025%. Further, the RAM network inhibition in assay [7] is 0.22%.
As to `O=C(c1ccccc1F)N1CCN(S(=O)(=O)c2ccc3c(c2)OCCO3)CC1`, the results for the growth inhibition in assay [1] and in assay [2] were -6.31% and 3.28%, respectively. For the same molecule, in assay [3], the viability increase is -5.24%. The viability is 90.5% in assay [4] and 91.3% in assay [5]. Moreover, the inhibition in assay [6] is 3.16%. The RAM network inhibition in assay [7] was 2.93%.
`CCCc1nc(C)c(-c2ccc(OC)c(OC)c2)c(=O)[nH]1`: the growth inhibition is -17.9% in assay [1] and -15.2% in assay [2]. Also, the viability increase in assay [3] was -0.18%. For the same molecule, the figures for the viability in assay [4] and in assay [5] were 101% and 95.3%, respectively. Also, the inhibition in assay [6] was 2.53%. In addition, the RAM network inhibition in assay [7] was 0.84%.
In the case of `COc1ccc(-c2cc(C(=O)O)c3ccccc3n2)c(OC)c1`, the growth inhibition is -10.4% in assay [1] and 0.26% in assay [2]. Besides, in assay [3], the viability increase is -2.6%. Moreover, the viability in assay [4] is 82.2%; in assay [5], 89.3%. In addition, the inhibition in assay [6] is 1.47%. Moreover, in assay [7], the RAM network inhibition is 5.56%.
Consider `O=C(O)CN1C(=O)COc2cc(S(=O)(=O)N3CCCC3)ccc21`, for which the values for the growth inhibition in assay [1] and in assay [2] were 4.97% and -0.475%, respectively. For the same molecule, in assay [3], the viability increase is 0.05%. Further, the viability in assay [4] is 94.8%; in assay [5] it was 102%. For the same molecule, in assay [6], the inhibition is 0%. In addition, the RAM network inhibition in assay [7] was 2.14%.
`Nc1nc(SCc2ccc(Cl)cc2)ns1`: the growth inhibition is 10.4% in assay [1] and 7.05% in assay [2]. For the same molecule, in assay [3], the viability increase is 1.03%. Moreover, the viability in assay [4] is 98.4%; in assay [5], 89.2%. Also, the inhibition in assay [6] was 0.695%. Moreover, the RAM network inhibition in assay [7] was 0.78%.
In the case of `Cc1nn(CCCC(=O)N2CCc3ccccc3C2)c(=O)c2cc3sccc3n12`, the growth inhibition in assay [1] is -4.89%; in assay [2], -14.2%. For the same molecule, the viability increase in assay [3] is -1.17%. Besides, the viability in assay [4] was 97%; in assay [5], 88.1%. The inhibition in assay [6] was 1.39%. The RAM network inhibition in assay [7] is 0.42%.
Take `O=C(Nc1ccccc1Cl)c1ccc(S(=O)(=O)N2CCOCC2)cc1`: the values for the growth inhibition in assay [1] and in assay [2] were -11.5% and -7.41%, respectively. Besides, the viability increase in assay [3] was -0.1%. Moreover, the results for the viability in assay [4] and in assay [5] were 111% and 99.4%, respectively. Moreover, in assay [6], the inhibition is 0.585%. Further, in assay [7], the RAM network inhibition was 2.05%.
For the molecule `CCCCCCC1C(C#N)=C(N)OC2=C1C(=O)CCC2` (stereo unspecified), the growth inhibition in assay [1] is -12%; in assay [2], -14.4%. Also, in assay [3], the viability increase is -2.64%. Moreover, the viability in assay [4] was 101%; in assay [5], 92%. Further, in assay [6], the inhibition is 3.6%. Also, the RAM network inhibition in assay [7] is 4.66%.
For `C=CCNC(=O)c1c(Cl)cccc1Cl`, the figures for the growth inhibition in assay [1] and in assay [2] were -12.2% and 3.24%, respectively. In addition, the viability increase in assay [3] is -1.31%. In addition, the viability in assay [4] was 90.5%; in assay [5], 97.3%. Also, the inhibition in assay [6] was 0.94%. Also, the RAM network inhibition in assay [7] is 3.89%.
Regarding `CCN(CC)C(=O)CSc1ccccc1N`, the growth inhibition in assay [1] is -16.2%; in assay [2], -9.23%. For the same molecule, the viability increase in assay [3] is -1.98%. For the same molecule, the viability in assay [4] was 89.5%; in assay [5], 94.4%. Besides, the inhibition in assay [6] was 0.885%. Also, the RAM network inhibition in assay [7] was 5.73%.
For the molecule `CC(C)(C)C1CCc2c(sc(NC(=O)c3cc(C4CC4)on3)c2C#N)C1` (stereo unspecified), the growth inhibition in assay [1] was -2.48%; in assay [2], -5.6%. In assay [3], the viability increase was -1.27%. Also, the viability in assay [4] was 96.8%; in assay [5], 90.5%. In addition, the inhibition in assay [6] was 3.56%. In addition, the RAM network inhibition in assay [7] was 2.83%.
With `CC(Oc1ccc(Cl)cc1Cl)c1nc(-c2ccccn2)no1` (stereo unspecified), the figures for the growth inhibition in assay [1] and in assay [2] were -3.06% and 5.3%, respectively. In addition, in assay [3], the viability increase was 1.23%. Further, the viability in assay [4] was 99.1%; in assay [5], 87.7%. Besides, the inhibition in assay [6] was 0.375%. Moreover, the RAM network inhibition in assay [7] was 2.34%.
For the molecule `CN1CCN(CCCNC(=O)c2cc3c(-c4ccc(Cl)cc4)nn(C)c3s2)CC1`, the growth inhibition in assay [1] is -8.24%; in assay [2], -2.25%. Moreover, the viability increase in assay [3] is -8.21%. The viability is 2.18% (active) in assay [4] and 2% (active) in assay [5]. Moreover, in assay [6], the inhibition is 0.445%. Moreover, in assay [7], the RAM network inhibition was 0.92%.
